ChEMBL document CHEMBL1212842, “Substrate specificity and inhibitory study of human airway trypsin-like protease” (Bioorg Med Chem, 2010)
Values belong to the molecule of their own block, whether it stands above or below them. Where a SMILES comes first, the peptide text is derived from it. [ ]: non-standard residue; d: D form. The star is where a group is joined. NH(3-CONH2-4-NO2-Ph) = NC(=O)c1cc(N*)ccc1[N+](=O)[O-]; AMC = Cc1cc(=O)oc2cc(N*)ccc12; 2Abz = Nc1ccccc1C(=O)O; Boc = CC(C)(C)OC(=O)*

Tests used:
Homo sapiens [1] = species on record: Homo sapiens; experiment: Activity at human tryptase by FRET assay
Homo sapiens [2] = species on record: Homo sapiens; experiment: Ratio of Kcat to Km for human tryptase by FRET assay
Bos taurus [3] = species on record: Bos taurus; experiment: Activity at bovine trypsin by FRET assay
Bos taurus [4] = species on record: Bos taurus; experiment: Ratio of Kcat to Km for bovine trypsin by FRET assay
[5] = biological target: T1, Transmembrane protease serine 11D (Homo sapiens, UniProt O60235); experiment: Inhibition of human HAT by FRET assay
T1 sequence (O60235 whole entry): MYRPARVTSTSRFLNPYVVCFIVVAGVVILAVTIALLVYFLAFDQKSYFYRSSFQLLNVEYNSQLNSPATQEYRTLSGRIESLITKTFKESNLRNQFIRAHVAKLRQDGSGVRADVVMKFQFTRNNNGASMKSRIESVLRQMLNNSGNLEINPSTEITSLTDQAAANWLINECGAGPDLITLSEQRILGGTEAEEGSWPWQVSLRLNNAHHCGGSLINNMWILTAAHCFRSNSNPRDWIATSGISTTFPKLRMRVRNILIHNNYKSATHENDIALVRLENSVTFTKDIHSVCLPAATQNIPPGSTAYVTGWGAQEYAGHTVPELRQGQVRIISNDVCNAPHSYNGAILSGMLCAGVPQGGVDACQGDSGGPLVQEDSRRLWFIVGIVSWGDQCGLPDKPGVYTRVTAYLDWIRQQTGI
Procedure, shortened: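 Inhibitor at increasing concentrations (0–100 nM) was preincubated for 60 min with enzyme (20 nM) in Tris-HCl, pH 7.8. Chromogenic substrate (1.8–100 µM) was then added and absorbance was followed over time. For HAT, the substrate was an ABZ/ANB-labelled tetrapeptide. Ki was calculated from the initial velocities of hydrolysis.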

[6] = biological target: T2, Suppressor of tumorigenicity 14 protein (Homo sapiens, UniProt Q9Y5Y6); experiment: Inhibition of human matriptase by FRET assay
T2 sequence (Q9Y5Y6 whole entry): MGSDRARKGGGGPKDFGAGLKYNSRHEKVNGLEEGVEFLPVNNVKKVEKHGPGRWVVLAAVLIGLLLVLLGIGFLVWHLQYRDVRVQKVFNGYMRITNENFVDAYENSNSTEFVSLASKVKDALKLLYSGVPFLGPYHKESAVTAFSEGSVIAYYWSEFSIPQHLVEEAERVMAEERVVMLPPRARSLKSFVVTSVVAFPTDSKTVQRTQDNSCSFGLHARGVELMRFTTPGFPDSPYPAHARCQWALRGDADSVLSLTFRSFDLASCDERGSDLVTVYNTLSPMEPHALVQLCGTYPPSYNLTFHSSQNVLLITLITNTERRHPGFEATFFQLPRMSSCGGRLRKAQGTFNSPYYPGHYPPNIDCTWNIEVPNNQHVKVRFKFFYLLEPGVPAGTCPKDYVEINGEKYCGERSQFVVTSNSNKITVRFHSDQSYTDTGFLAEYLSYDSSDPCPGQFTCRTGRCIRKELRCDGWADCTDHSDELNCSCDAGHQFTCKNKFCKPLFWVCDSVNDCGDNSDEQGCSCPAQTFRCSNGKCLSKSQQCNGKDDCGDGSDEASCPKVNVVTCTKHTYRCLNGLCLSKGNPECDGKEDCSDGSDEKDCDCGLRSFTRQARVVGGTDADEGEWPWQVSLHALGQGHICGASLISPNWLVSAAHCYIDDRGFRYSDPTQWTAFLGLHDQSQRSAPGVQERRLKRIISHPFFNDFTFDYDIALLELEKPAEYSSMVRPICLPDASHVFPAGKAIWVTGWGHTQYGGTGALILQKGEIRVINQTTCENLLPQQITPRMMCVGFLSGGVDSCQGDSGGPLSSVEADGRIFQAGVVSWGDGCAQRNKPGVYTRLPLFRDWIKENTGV

[7] = Inhibition of human tryptase by FRET assay
[8] = Inhibition of bovine trypsin by FRET assay; set-up: species or system Bos taurus
[9] = substrate: Cc1cc(=O)oc2cc(NC(=O)[C@H](CCCNC(=N)N)NC(=O)[C@H](CO)NC(=O)[C@H](Cc3ccccc3)NC(=O)OC(C)(C)C)ccc12; experiment: (§1) Activity at human matriptase by FRET assay
[10] = substrate: N=C(N)NCCC[C@H](NC(=O)c1ccccc1N)C(=O)N[C@@H](CCC(N)=O)C(=O)N[C@@H](CC(=O)O)C(=O)N[C@@H](CCCCN)C(=O)Nc1ccc([N+](=O)[O-])c(C(N)=O)c1; experiment: as §1
[11] = substrate: N=C(N)NCCC[C@H](NC(=O)c1ccccc1N)C(=O)N[C@@H](CCC(N)=O)C(=O)N[C@@H](CC(=O)O)C(=O)N[C@@H](CCCNC(=N)N)C(=O)Nc1ccc([N+](=O)[O-])c(C(N)=O)c1; experiment: as §1
[12] = substrate: Cc1cc(=O)oc2cc(NC(=O)[C@H](CCCNC(=N)N)NC(=O)[C@H](CO)NC(=O)[C@H](Cc3ccccc3)NC(=O)OC(C)(C)C)ccc12; experiment: (§2) Ratio of Kcat to Km for human matriptase by FRET assay
[13] = substrate: N=C(N)NCCC[C@H](NC(=O)c1ccccc1N)C(=O)N[C@@H](CCC(N)=O)C(=O)N[C@@H](CC(=O)O)C(=O)N[C@@H](CCCCN)C(=O)Nc1ccc([N+](=O)[O-])c(C(N)=O)c1; experiment: as §2
[14] = substrate: N=C(N)NCCC[C@H](NC(=O)c1ccccc1N)C(=O)N[C@@H](CCC(N)=O)C(=O)N[C@@H](CC(=O)O)C(=O)N[C@@H](CCCNC(=N)N)C(=O)Nc1ccc([N+](=O)[O-])c(C(N)=O)c1; experiment: as §2
[15] = substrate: Cc1cc(=O)oc2cc(NC(=O)[C@H](CCCNC(=N)N)NC(=O)[C@H](CO)NC(=O)[C@H](Cc3ccccc3)NC(=O)OC(C)(C)C)ccc12; experiment: (§3) Activity at human HAT by FRET assay
[16] = substrate: N=C(N)NCCC[C@H](NC(=O)c1ccccc1N)C(=O)N[C@@H](CCC(N)=O)C(=O)N[C@@H](CC(=O)O)C(=O)N[C@@H](CCCCN)C(=O)Nc1ccc([N+](=O)[O-])c(C(N)=O)c1; experiment: as §3
[17] = substrate: N=C(N)NCCC[C@H](NC(=O)c1ccccc1N)C(=O)N[C@@H](CCC(N)=O)C(=O)N[C@@H](CC(=O)O)C(=O)N[C@@H](CCCNC(=N)N)C(=O)Nc1ccc([N+](=O)[O-])c(C(N)=O)c1; experiment: as §3
[18] = substrate: Cc1cc(=O)oc2cc(NC(=O)[C@H](CCCNC(=N)N)NC(=O)[C@H](CO)NC(=O)[C@H](Cc3ccccc3)NC(=O)OC(C)(C)C)ccc12; experiment: (§4) Ratio of Kcat to Km for human HAT by FRET assay
[19] = substrate: N=C(N)NCCC[C@H](NC(=O)c1ccccc1N)C(=O)N[C@@H](CCC(N)=O)C(=O)N[C@@H](CC(=O)O)C(=O)N[C@@H](CCCCN)C(=O)Nc1ccc([N+](=O)[O-])c(C(N)=O)c1; experiment: as §4
[20] = substrate: N=C(N)NCCC[C@H](NC(=O)c1ccccc1N)C(=O)N[C@@H](CCC(N)=O)C(=O)N[C@@H](CC(=O)O)C(=O)N[C@@H](CCCNC(=N)N)C(=O)Nc1ccc([N+](=O)[O-])c(C(N)=O)c1; experiment: as §4

Km (Homo sapiens [1]): 19.4 µM
kcat (Homo sapiens [1]): 53.6 ×10⁻¹ /s
kcat/Km (Homo sapiens [2]): 276 ×10³ /M/s
Km (Bos taurus [3]): 16.5 µM
kcat (Bos taurus [3]): 72.3 ×10⁻¹ /s
kcat/Km (Bos taurus [4]): 442 ×10³ /M/s
Molecule: Cc1cc(=O)oc2cc(NC(=O)[C@H](CCCNC(=N)N)NC(=O)[C@H](CO)NC(=O)[C@H](Cc3ccccc3)NC(=O)OC(C)(C)C)ccc12 (Boc-Phe-Ser-Arg-{AMC})

Km (Homo sapiens [1]): 269 µM
kcat (Homo sapiens [1]): 11.8 ×10⁻¹ /s
kcat/Km (Homo sapiens [2]): 6.7 ×10³ /M/s
Km (Bos taurus [3]): 1840 µM
kcat (Bos taurus [3]): 0.8 ×10⁻¹ /s
kcat/Km (Bos taurus [4]): 0.1 ×10³ /M/s
Molecule: N=C(N)NCCC[C@H](NC(=O)c1ccccc1N)C(=O)N[C@@H](CCC(N)=O)C(=O)N[C@@H](CC(=O)O)C(=O)N[C@@H](CCCCN)C(=O)Nc1ccc([N+](=O)[O-])c(C(N)=O)c1 (H-[2Abz]RQDK-{NH(3-CONH2-4-NO2-Ph)})

Ki [5]: 54.3 nM
Ki [6]: 973 nM
Ki [7]: 2130 nM
Ki [8]: 3930 nM
Molecule: N=C(N)NCCC[C@H](NC(=O)[C@H](CC(=O)O)NC(=O)[C@H](CCC(N)=O)NC(=O)[C@H](CCCNC(=N)N)NC(=O)c1ccccc1N)C(=O)O (H-[2Abz]RQDR-OH)

Km (Homo sapiens [1]): 155 µM
kcat (Homo sapiens [1]): 42.2 ×10⁻¹ /s
kcat/Km (Homo sapiens [2]): 27.4 ×10³ /M/s
Km (Bos taurus [3]): 1120 µM
kcat (Bos taurus [3]): 1.4 ×10⁻¹ /s
kcat/Km (Bos taurus [4]): 0.2 ×10³ /M/s
Molecule: N=C(N)NCCC[C@H](NC(=O)c1ccccc1N)C(=O)N[C@@H](CCC(N)=O)C(=O)N[C@@H](CC(=O)O)C(=O)N[C@@H](CCCNC(=N)N)C(=O)Nc1ccc([N+](=O)[O-])c(C(N)=O)c1 (H-[2Abz]RQDR-{NH(3-CONH2-4-NO2-Ph)})

B1: Suppressor of tumorigenicity 14 protein (Homo sapiens), Q9Y5Y6 (protein)
chain: MGSDRARKGGGGPKDFGAGLKYNSRHEKVNGLEEGVEFLPVNNVKKVEKHGPGRWVVLAAVLIGLLLVLLGIGFLVWHLQYRDVRVQKVFNGYMRITNENFVDAYENSNSTEFVSLASKVKDALKLLYSGVPFLGPYHKESAVTAFSEGSVIAYYWSEFSIPQHLVEEAERVMAEERVVMLPPRARSLKSFVVTSVVAFPTDSKTVQRTQDNSCSFGLHARGVELMRFTTPGFPDSPYPAHARCQWALRGDADSVLSLTFRSFDLASCDERGSDLVTVYNTLSPMEPHALVQLCGTYPPSYNLTFHSSQNVLLITLITNTERRHPGFEATFFQLPRMSSCGGRLRKAQGTFNSPYYPGHYPPNIDCTWNIEVPNNQHVKVRFKFFYLLEPGVPAGTCPKDYVEINGEKYCGERSQFVVTSNSNKITVRFHSDQSYTDTGFLAEYLSYDSSDPCPGQFTCRTGRCIRKELRCDGWADCTDHSDELNCSCDAGHQFTCKNKFCKPLFWVCDSVNDCGDNSDEQGCSCPAQTFRCSNGKCLSKSQQCNGKDDCGDGSDEASCPKVNVVTCTKHTYRCLNGLCLSKGNPECDGKEDCSDGSDEKDCDCGLRSFTRQARVVGGTDADEGEWPWQVSLHALGQGHICGASLISPNWLVSAAHCYIDDRGFRYSDPTQWTAFLGLHDQSQRSAPGVQERRLKRIISHPFFNDFTFDYDIALLELEKPAEYSSMVRPICLPDASHVFPAGKAIWVTGWGHTQYGGTGALILQKGEIRVINQTTCENLLPQQITPRMMCVGFLSGGVDSCQGDSGGPLSSVEADGRIFQAGVVSWGDGCAQRNKPGVYTRLPLFRDWIKENTGV
Km [9]: 12.1 µM
kcat [9]: 42.8 ×10⁻¹ /s
Km [10]: 70.6 µM
kcat [10]: 16.3 ×10⁻¹ /s
Km [11]: 68.5 µM
kcat [11]: 67.4 ×10⁻¹ /s
kcat/Km [12]: 356 ×10³ /M/s
kcat/Km [13]: 23.1 ×10³ /M/s
kcat/Km [14]: 98.4 ×10³ /M/s

B2: Transmembrane protease serine 11D (Homo sapiens), O60235 (protein)
chain: MYRPARVTSTSRFLNPYVVCFIVVAGVVILAVTIALLVYFLAFDQKSYFYRSSFQLLNVEYNSQLNSPATQEYRTLSGRIESLITKTFKESNLRNQFIRAHVAKLRQDGSGVRADVVMKFQFTRNNNGASMKSRIESVLRQMLNNSGNLEINPSTEITSLTDQAAANWLINECGAGPDLITLSEQRILGGTEAEEGSWPWQVSLRLNNAHHCGGSLINNMWILTAAHCFRSNSNPRDWIATSGISTTFPKLRMRVRNILIHNNYKSATHENDIALVRLENSVTFTKDIHSVCLPAATQNIPPGSTAYVTGWGAQEYAGHTVPELRQGQVRIISNDVCNAPHSYNGAILSGMLCAGVPQGGVDACQGDSGGPLVQEDSRRLWFIVGIVSWGDQCGLPDKPGVYTRVTAYLDWIRQQTGI
Km [15]: 43.6 µM
kcat [15]: 25.4 ×10⁻¹ /s
Km [16]: 12.3 µM
kcat [16]: 24.1 ×10⁻¹ /s
Km [17]: 25.4 µM
kcat [17]: 115 ×10⁻¹ /s
kcat/Km [18]: 58.2 ×10³ /M/s
kcat/Km [19]: 195 ×10³ /M/s
kcat/Km [20]: 454 ×10³ /M/s
